Results of several laboratories.
Each line is one published result; the experiments were not run side by side.
Target: Mitogen-activated protein kinase 9 (MAPK9, Homo sapiens, UniProt P45984)

Compound | observed | method | tested at | remaining binding
CNC(=O)Nc1ccc2c(c1)[C@@]1(CC2)OC(=O)N(CC(=O)N(Cc2ccc(F)cc2)[C@@H](C)C(F)(F)F)C1=O | cell-free assay | competition with immobilised ligand | 1 µM | 69%
CC(C)(C)c1ccc(-c2nc(CBr)nn2-c2cccc(O)c2)cc1 | cell-free assay | competition with immobilised ligand | 10 µM | 46%
C[C@@H]1CN(c2ccc3ncc(-c4ccc5[nH]nc(C6CC6)c5c4)n3n2)C[C@H](C)O1 | binding | competition with immobilised ligand | 0.5 µM | 50%
CCN1CCN(Cc2ccc(C(=O)Nc3ccc(C)c(Oc4ccc5c(c4)CC(=O)N5)c3)cc2C(F)(F)F)CC1 | binding | competition with immobilised ligand | 1 µM | 29%
CN(C)c1nccc(-c2cnc3ncccn23)n1 | binding |  | 1 µM | 60%
O=C(NCCCN1CCOCC1)c1ccc(Nc2nccc(-c3cc4ccccc4s3)n2)cc1 | binding | competition with immobilised ligand | 1 µM | 33%
C[C@@H]1CCN(c2nccc(-c3cnn4ncccc34)n2)C1 | binding |  | 1 µM | 64%
O=C(c1ccc(Nc2ncc(Cl)c(-c3ccc(Cl)s3)n2)cc1)N1CCC(N2CCCC2)CC1 | binding | competition with immobilised ligand | 1 µM | 1.1%
c1cnn2ncc(-c3ccnc(N4CCC45COC5)n3)c2c1 | binding |  | 1 µM | 44%
O=C(Nc1c[nH]nc1C(=O)NC1CCNCC1)c1cc(F)cc(F)c1 | binding | competition with immobilised ligand | 1 µM | 100%
CN(CCCC(F)(F)F)c1nccc(-c2cnn3ncccc23)n1 | binding |  | 1 µM | 90%
NS(=O)(=O)c1cc(NC(=O)C2(c3ccccc3Cl)CC2)ccc1Oc1cccc(Cl)c1 | cell-free assay | competition with immobilised ligand | 1 µM | 100%
COc1cnc(Nc2cccc(S(N)(=O)=O)c2)nc1N1CCN(c2ccccc2)CC1 | binding | competition with immobilised ligand | 1 µM | 72%
O=C(NCCCC1CCCCC1)c1ccc(CNC(=O)c2cnn(-c3ccccc3)c2C(F)(F)F)cc1 | cell-free assay | competition with immobilised ligand | 0.1 µM | 85%
O=C(c1ccc(Nc2ncc(Cl)c(-c3cc4ccccc4s3)n2)cc1)N1CCC(N2CCCC2)CC1 | binding | competition with immobilised ligand | 1 µM | 9.8%
CCS(=O)(=O)c1cc2cc(C[C@@](O)(CC(C)(C)c3ccc(F)cc3C(N)=O)C(F)(F)F)[nH]c2cn1 | cell-free assay | competition with immobilised ligand | 1 µM | 84%
FC(F)(F)Oc1cccc(-c2cnc3ccc(-c4ccncc4)nn23)c1 | cell-free assay | competition with immobilised ligand | 5 µM | 76%
COc1cccc(CNC(=O)c2nc3scc(COCc4ccc(C(=O)O)cc4)c3c(=O)[nH]2)c1 | cell-free assay | competition with immobilised ligand | 1 µM | 97.1%
N[C@@H]1CCN(c2nccc(-c3cnn4ncccc34)n2)C1 | binding |  | 1 µM | 100%
CCC(=O)N[C@@H]1CC[C@H](C(=O)N(C)c2ccc(-c3nc4ccccc4o3)cc2)C1 | cell-free assay | competition with immobilised ligand | 1 µM | 98%
CN(C)c1nccc(-c2cnn3ncccc23)n1 | binding |  | 1 µM | 55%
CNCc1ccccc1-c1csc([C@H](C)Nc2nc(C)nc3cc(OC)c(OC)cc23)c1 | cell-free assay | competition with immobilised ligand | 1 µM | 71%
N#Cc1ccccc1CSc1nnc2c(n1)[nH]c1ccccc12 | binding | competition with immobilised ligand | 10 µM | 90%
